High-throughput results as filed in PubChem BioAssay.
Hits are enriched below; roughly 4.3% of the tested compounds scored in any of these assays.
TAAR1 antagonist = human TAAR1 antagonism; inhibition, % at 3 µM; 1.5% of 360,000 active; CHO RD-HGA16 TAAR1, Fluo-8 calcium fluorescence, antagonist;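 active = inhibition above a per-plate cutoff, the mean inhibition of test compounds on that plate plus 3 SD, cut at about 49% in these data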;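 also: 0% = DMSO plus EC80 beta-PEA response and 100% = DMSO alone without agonist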
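test system = CHO RD-HGA16 cells bearing hTAAR1 | replication = singlicate | controls = DMSO-only wells and EC80 β-PEA-stimulated wells | reagent = EC80 β-phenethylamine stimulus | read-out basis = percent inhibition of PEA-evoked calcium signal, max/basal emission ratio | schedule = seeding 17-24 h prior, 75-min 37 °C, 30-min RT dye loading | signal = kinetic Fluo-8 calcium fluorescence measurement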
B2AR ag = activates human beta-2 adrenergic receptor causing internalization; P07550; response, % (test concentration not listed); Am2.2-beta2AR cells, FAP receptor internalization, flow cytometry; 0.43% of 340,000 active; AID 504454;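 active = response above a set limit, near 3 SD of response in nonfluorescent compounds, cut at about 42% in these data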
MC4R barr agon = activates human MC4R beta-arrestin recruitment; activation, % at 8.9 µM; P32245; U2OS MC4R beta-arrestin complementation, luminescence; percent of melanotan II response, DMSO zero; 0.98% of 360,000 active;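 active = activation above a per-plate cutoff, the mean activation of sample wells on that plate plus 3 SD, cut at about 8% in these data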
m5-HT2A agonist = mouse HTR2A agonism via beta-arrestin recruitment; activation, % at 7.6 µM; 0.66% of 360,000 active; CHO-K1 mHTR2A beta-arrestin complementation, luminescence; percent of 30 µM serotonin response;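 active = activation above a run cutoff, the mean activation of all tested compounds plus 3 SD, cut at about 14% in these data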;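 also: 0% = plate median of compound wells and 100% = 30 µM serotonin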
Target sequence (P35363 whole entry, looked up): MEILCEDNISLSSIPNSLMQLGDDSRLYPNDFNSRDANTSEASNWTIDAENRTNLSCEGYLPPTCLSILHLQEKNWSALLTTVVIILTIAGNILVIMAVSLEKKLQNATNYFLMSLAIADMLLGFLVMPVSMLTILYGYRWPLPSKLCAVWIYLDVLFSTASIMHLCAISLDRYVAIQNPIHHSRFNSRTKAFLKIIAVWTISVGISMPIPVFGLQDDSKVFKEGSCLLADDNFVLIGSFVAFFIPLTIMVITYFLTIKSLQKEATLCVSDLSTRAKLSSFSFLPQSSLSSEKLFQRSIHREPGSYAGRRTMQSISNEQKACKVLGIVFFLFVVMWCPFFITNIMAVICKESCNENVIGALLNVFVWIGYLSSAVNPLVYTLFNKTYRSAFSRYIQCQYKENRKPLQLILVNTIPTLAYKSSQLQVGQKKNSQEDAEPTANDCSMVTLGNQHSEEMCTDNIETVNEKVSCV
MC4R antag cAMP = blocks human MC4R cAMP signaling; P32245; MC4R-expressing cells, MTII-stimulated cAMP, LANCE TR-FRET; inhibition, % at 6.5 µM; 0.48% of 360,000 active; AID 540295;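 active = inhibition above its plate's cutoff, the mean of tested wells on that plate plus 3 SD, cut at about 29% in these data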;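 also: 0% = Melanotan II alone and 100% = Melanotan II plus saturating MCL0020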
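system = U2OS cells with stable human MC4R expression | also added = Melanotan II challenge after compound preincubation | dosing = one concentration, 6.5 µM nominal | incubation = compound 30 min, challenge 1 h, detection 1 h | measured by = TR-FRET with Eu-cAMP and labeled anti-cAMP, 671 nm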
TAAR1 agonist = human TAAR1 agonism; Q96RJ0; CHO RD-HGA16 TAAR1, Fluo-8 calcium fluorescence; vehicle wells 0%, saturating PEA agonist 100%; 0.99% of 360,000 active; activation, % at 3 µM;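 active = activation above the mean activation of all test compounds in the run plus 3 SD, cut at about 38% in these data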
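Assay system – CHO-derived RD-HGA16 cells with stable Gα16 and human TAAR1 · Compound dosing – one-point dosing at 3 µM (nominal) · Incubation – 17-24 h seeding, 75 min 37 °C dye, 30 min RT · Measured by – kinetic Fluo-8 calcium fluorescence · Control set – DMSO vehicle as 0%, PEA at EC100 as 100% · Repeats – single well for each compound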
An asterisk follows results filed as active; · = no result given; ! = a repeat was not active.

SMILES	TAAR1 antagonist	B2AR ag	MC4R barr agon	m5-HT2A agonist	MC4R antag cAMP	TAAR1 agonist
CCCc1nc2c(C)cc(Br)cn2c1Cc1ccccc1OC	-16	·	·	·	·	2
CCOC(=O)c1ccc(N2C(=O)CC(N3CCCC(C)C3)C2=O)cc1 (configuration not stated)	-5	-2	2	1	29*	26
O=C(Nc1ccc(Nc2ccccc2)cc1)c1ccc(Cl)c([N+](=O)[O-])c1	51*	33	0	-9	10	5
Nc1c(C(=O)Nc2ccc3c(c2)OCCO3)nnn1Cc1cccc(Cl)c1	-3	12	-3	-8	-8	6
CCN1CCN(CC(O)COc2ccc(C(C)=O)cc2)CC1 (configuration not stated)	-2	-8	-1	-3	-6	1
Cc1ccc(S(=O)(=O)CCC(=O)c2cccc([N+](=O)[O-])c2)cc1	19	10	-3	-4	31*	-2
Cn1cc(Cc2ccc(C(=O)NCc3ccccc3)cn2)c2ccccc21	-8	·	-1	-7	7	5
Cc1ccc(NC(=O)Nc2ccc3c(c2)N(C)C(=O)CS3)cc1C	50*	4	0	-10	5	6
CC(C)C[C@H](NC(=O)C1CC1)C(=O)N1CCC[C@H]1C(=O)NCc1ccccc1	2	·	·	·	·	-1
CCN1C(=O)CC(C(=O)Nc2ccc(F)cc2)SC1=Nc1ccc2c(c1)OCO2 (configuration not stated)	52*	-2	-1	2	1	17
CN(C)S(=O)(=O)N1CCC(Oc2cccc(C(=O)NC3CCCCC3)c2)CC1	-2	4	-3	7	10	2
Cc1ccc2c(COC(=O)c3ccccc3OC(F)F)cc(=O)oc2c1	54*	-7	5	1	15	8
CC(Cl)C(=O)Nc1cc(C(F)(F)F)ccc1N1CCOCC1 (configuration not stated)	-13	-2	-1	1	17	-1
Cc1ccc(NC(=O)COc2ccc(N(C)C(=O)C(C)(C)C)cc2)cc1S(=O)(=O)N1CCCCC1	52*	4	-1	1	9	10
Cc1cccc(OCCC(=O)Nc2ccc(C)c(S(=O)(=O)N3CCCCC3)c2)c1	8	5	5	-4	22	5
CCCn1cnc2c(SCc3ccccc3Cl)nc(N)nc21	-25	-16	-2	2	-10	14
O=C(CCCN1C(=O)/C(=C\c2ccccc2)SC1=S)Nc1ccc(O)cc1	-3	1	-1	-3	-6	8
CCOc1ccc(-c2nnc(-c3ccccc3)o2)cc1	1	-1	2	1	12	8
O=C(N/N=C/c1ccc(Cl)cc1Cl)Nc1ccccc1	3	-4	16*	-4	-4	3
CCCCCCCCN1C(=O)[C@@H](CC(=O)NCCCOC)C[C@@]2(C(=O)OC)C1=C[C@H](C(C)(C)C)O[C@@H]2C	-38	·	·	·	·	-3
Clc1ccc(CCNc2ncnc3c2nnn3Cc2ccccc2)cc1	-32	-4	3	6	1	38*
Cn1cc(-c2ccc(C(=O)Nc3cccc(Oc4ccccc4)c3)c3occc23)cn1	13	·	9.2*	-3	7	5
COc1cccc(/C=N/Nc2ncnc3c2[nH]c2ccc(C)cc23)c1OC	46	52*	1	6	12	2
COc1ccc(/C=C2/C(=O)N(c3ccccc3)N=C2C)cc1Br	4	76*	1	-2	10	26
O=c1oc2ccc(C#CC3(O)CCCCC3)cc2cc1-n1cc(C2(O)CCCCC2)nn1	53*	-2	4	2	11	27
SMILES	TAAR1 antagonist	B2AR ag	MC4R barr agon	m5-HT2A agonist	MC4R antag cAMP	TAAR1 agonist
O=C(COc1ccc(/C=N/NC(=O)c2cc3ccccc3o2)cc1Cl)Nc1ccccc1	·	8	20*	1	1	·
COc1ccc2c(c1)/C(=C\c1cccc(/C=C3/C(=O)Nc4ccc(OC)cc43)n1)C(=O)N2	21	93*	-2	2	-34	7
O=C1C=CC(=O)c2c(O)c(N3CCN(CCOCCO)CC3)c(Br)c(O)c21	24	66*	-5	-4	-21	4
COc1cccc(C(=O)/C=C/Nc2ccc(S(=O)(=O)Nc3cccc(C(C)=O)c3)cc2)c1	56*	13	-2	-2	11	11
O=C(O)CNC(=O)c1ccccc1NC(=O)c1ccco1	18	2	0	2	14	9
Cc1sc2cc3c(c(C(=O)c4ccccc4)[n+]2c1C)-c1cccc2cccc-3c12	-5	·	·	·	·	1
COc1ccccc1/C=C/C(=O)NCC(=O)N/N=C/c1ccccc1	-27	1	-1	2	9	38*
O=C(CCCOc1ccccc1)Nc1ccc(Br)cc1	18	7	8.6*	0	6	8
COC(=O)CC1C(=O)NCCN1C(=O)c1cc(OC)c(OC)cc1OC (configuration not stated)	-7	0	1	-4	5	2
COc1ccc(OCC(=O)N2CCc3ccccc32)c([N+](=O)[O-])c1	-8	·	0	-2	7	-1
CC(=O)N(c1ccccc1)c1c(F)c(F)c(F)c(F)c1F	2	31	0	7	-7	11
Cc1ccc(S(=O)(=O)N2C[C@H]3C(=O)C[C@@H](c4ccccc4)N(S(=O)(=O)c4ccccc4[N+](=O)[O-])[C@H]3C[C@H]2c2ccccc2)cc1	-6	·	·	-5	·	0
Cc1ccc(C(=O)N2CCN(c3ccc(NC(=O)COc4ccccc4C)cc3)CC2)cc1	55*	40	2	6	-2	9
CCOC(=O)Cn1nc(-c2ccccc2)c(-c2ccccc2)nc1=O	-10	-16	-1	0	5	6
O=C(NCCc1ccc(Cl)cc1)Nc1ccc(Cl)cc1	30	-2	2	-3	7	42*
CC(=O)Nc1ccc(-c2ccnc3c2CC(C)(C(=O)Nc2ccc(Cl)cc2)O3)cc1 (configuration not stated)	3	·	-2	0	10	6
